# Measurements as given in the EternaBench riboswitch data.
# What was measured:
# MS2 coat protein [1] = experiment: apparent Kd, MS2 coat protein; higher = weaker binding; RNA-MaP array
# Method in brief: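 Apparent Kd was taken as the median of binding curves fitted cluster by cluster. The designed RNAs were made by transcription of sequenced DNA templates on an Illumina sequencing chip and exposed to fluorescently labeled MS2 coat protein (1.5 nM to 3 μM) at room temperature, with or without input ligand, for 0.8–1.5 h at the lowest and 10–20 min at the highest concentrations. Any design measured on fewer than 10 clusters was left out.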
# MS2 coat protein [2] = experiment: apparent Kd, MS2 coat protein; higher = weaker binding; RNA-MaP array; FMN 200 µM where present
# Method in brief: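 Green signal was scaled to red-channel RNA signal and control-cluster median Fmax, and the apparent Kd was taken as the median of filtered per-cluster binding-curve fits. The binding series used SNAP-549-labelled MS2 coat protein from 0.7 or 1.5 nM, doubling to 3 µM, on designs transcribed by stalled E. coli RNA polymerase on Illumina sequencing-chip clusters. Each series ran without and then with constant ligand in 100 mM Tris-HCl pH 7.5, 80 mM KCl, 4 mM MgCl2, BSA, DTT, yeast tRNA and Tween-20.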
# [3] = designed as: ON switch for flavin mononucleotide, no ligand
# [4] = ligand present: flavin mononucleotide, designed as: ON switch for flavin mononucleotide
# [5] = designed as: OFF switch for flavin mononucleotide, no ligand
# [6] = ligand present: flavin mononucleotide, designed as: OFF switch for flavin mononucleotide
# [7] = designed as: ON switch for tryptophan, no ligand
# [8] = ligand present: tryptophan, designed as: ON switch for tryptophan
sequence,measurement,setting,value
GACGAGUGCGAGUCACAUGAGGAUCACCCAUGUAACCAUGGGCAGGAUAUCUACCAGUUACUUUCAGAGAAGGGCCAACGAACU,apparent Kd,MS2 coat protein [1]; [3],419 nM
same,apparent Kd,MS2 coat protein [1]; [4],108 nM
AUGAUGUAAGGAUAUUGCGCGAUGUUUACCAUUGGUCUGCACAAGAAGGUACAUGAGGAUCACCCAUGUGGGCC,apparent Kd,MS2 coat protein [1]; [5],27.9 nM
same,apparent Kd,MS2 coat protein [1]; [6],39.9 nM
CUCUCGCAAGGAUAUACACAGUGGAAUAUCAUAAGGUGAACACAUGAGGAUCACCCAUGUAGAAGGUGCAUAAG,apparent Kd,MS2 coat protein [1]; [6],38.5 nM
GUUCGGCGAGGAUAUCUGCUACAGUACAUGAGGAUCACCCAUGUGGGUUAUGUCCGGUCCAGAGAAGGCGCUGCCA,apparent Kd,MS2 coat protein [1]; [5],33.4 nM
same,apparent Kd,MS2 coat protein [1]; [6],47.9 nM
GUUGGACAUGAGGAUCACCCAUGUGAAUUGUUUUCCACGUACUAGGAUAUCGCGGGACAAACCAUCGAGAAGGAGUCGACCUAA,apparent Kd,MS2 coat protein [1]; [5],14.4 nM
same,apparent Kd,MS2 coat protein [1]; [6],12.2 nM
UUACAUACCUUAGGAUAUCAUCGUAGUAGGGCAAUAUAACAUGAGGAUCACCCAUGUCUCGUGCGUGAGAAGGAAGAACGUCAU,apparent Kd,MS2 coat protein [1]; [3],32.7 nM
same,apparent Kd,MS2 coat protein [1]; [4],27.8 nM
AACCACGAGUCGGCCGCCACUUGCAACUAGUUUCAGAAGCAGAAACAUGAGGAUCACCCAUGUCGAAGGACCGGGACUUUACAGG,apparent Kd,MS2 coat protein [1]; [7],23.2 nM
same,apparent Kd,MS2 coat protein [1]; [8],18.7 nM
CAUCCUCUUUGACAUGAGGAUCACCCAUGUAUUGCAGUGACCAGAAGGCGUUCCCACAAAGUGGACGAGGAUAUGGAAAAGCCG,apparent Kd,MS2 coat protein [1]; [5],193 nM
same,apparent Kd,MS2 coat protein [1]; [6],184 nM
UUGCUCUCUUCGGCCGCCACUACACGCGAGUUGACGACUGGCGGACAUGAGGAUCACCCAUGUCAUAGGACCGGGAAUCACGCUG,apparent Kd,MS2 coat protein [1]; [7],13.4 nM
same,apparent Kd,MS2 coat protein [1]; [8],13.8 nM
AAGCGACGUGACGCCUACAUGAGGAUCACCCAUGUAUGAAACAGAAGGUCCCGGAACCUUUACCGGAAGGAUAUGUAUCGUGCU,apparent Kd,MS2 coat protein [1]; [5],9.18 nM
same,apparent Kd,MS2 coat protein [1]; [6],7.78 nM
AUAAGUAUAGGAUAUACAGGUAAGCGUUCUUACCGAUCCAGACAUGAGGAUCACCCAUGUAGAAGGAUACGUCU,apparent Kd,MS2 coat protein [1]; [5],8.18 nM
same,apparent Kd,MS2 coat protein [1]; [6],7.87 nM
CCUCGUAAUGAGGAUAUUAGGAAUUCUGGUCCAUAAGAAGGCAUGACAUGAGGAUCACCCAUGUAGCGGAUGGG,apparent Kd,MS2 coat protein [1]; [5],102 nM
same,apparent Kd,MS2 coat protein [1]; [6],145 nM
CGCGGAACAUGAGGAUCACCCAUGUUAUGUAACAGCAAACUAAGAAGGCGUUAUAUAAGUAUGGACGAGGAUAUUAGCUUGAGU,apparent Kd,MS2 coat protein [1]; [3],24.3 nM
same,apparent Kd,MS2 coat protein [1]; [4],8.8 nM
AAAUUCGGGAUCUAGGAUAUGUGCGUUUACACAUGAGGAUCACCCAUGUCUCACAGCCGUUUACCACAGAAGGAGAAACGACCUUA,apparent Kd,MS2 coat protein [1]; [3],31.1 nM
same,apparent Kd,MS2 coat protein [1]; [4],23.9 nM
CAUUUACAUGAGGAUCACCCAUGUUAUUCUACCCAAGGAUAUCGGGAAAGUAGAACAAGUCGAGAAGGUGGUGCGC,apparent Kd,MS2 coat protein [1]; [3],29.5 nM
same,apparent Kd,MS2 coat protein [1]; [4],25.6 nM
UGAGUGAAGGAGAAGGGUCUUCAGGAAAUACGGAAAUAACAUGAGGAUCACCCAUGUUCAAGCAGACAGGAUAUCCAAUGUUGG,apparent Kd,MS2 coat protein [1]; [3],18.8 nM
same,apparent Kd,MS2 coat protein [1]; [4],14.6 nM
GGCGUCCAAUUGCAGGAUAUCGGCCGAACAACAUGAGGAUCACCCAUGUCUUGCCACAAUCAUGCCGAGAAGGGCAGAAGAACGUG,apparent Kd,MS2 coat protein [1]; [3],21 nM
same,apparent Kd,MS2 coat protein [1]; [4],10.1 nM
AAGGACAUGAGGAUCACCCAUGUAGAGGAGCGAGGACCGGUACGGCCGCCACUCGGUGACAUUCGAUAAUGCCGAAUAAGACAUC,apparent Kd,MS2 coat protein [1]; [7],23.6 nM
same,apparent Kd,MS2 coat protein [1]; [8],22.6 nM
GGGCCCUUCUCAUAGGAUAUACUUUAUACCACAUGAGGAUCACCCAUGUAAACAUAAUUAAGAAAGUAGAAGGAUGACGAAAAUCG,apparent Kd,MS2 coat protein [1]; [3],10.4 nM
same,apparent Kd,MS2 coat protein [1]; [4],8.98 nM
CAAUGACCCAAGGAUAUCUGCAGACGCGAGCCCAGAGAAGGUGGGACAUGAGGAUCACCCAUGUUCUCGUGUGA,apparent Kd,MS2 coat protein [1]; [5],37 nM
same,apparent Kd,MS2 coat protein [1]; [6],73.1 nM
ACAUGAGGAUCACCCAUGUAAAUGAUAUGUCACCAUGAUGUUAGAAGGAAAGCGGAAAGUCAAUUUUAGGAUAUAAUGUAUUGA,apparent Kd,MS2 coat protein [1]; [3],11.9 nM
same,apparent Kd,MS2 coat protein [1]; [4],8.51 nM
CUGUUUGUUUGGGUCUGUCAAAAGAACGAUACCAGCCGCAUUAUGGGCCCUUGGCAGCGUAGGACAUGAGGAUCACCCAUGUACG,apparent Kd,"MS2 coat protein [1]; designed as: OFF switch for theophylline, no ligand",18.7 nM
same,apparent Kd,"MS2 coat protein [1]; ligand present: theophylline, designed as: OFF switch for theophylline",35.2 nM
UAAAUACAUGAGGAUCACCCAUGUUUGGAUACCAGAUAUGACAUUAUCCCUUGGCAGCCAUUCGUUCCAAAUGCUAUUGUGAAGG,apparent Kd,"MS2 coat protein [1]; designed as: ON switch for theophylline, no ligand",22.5 nM
same,apparent Kd,"MS2 coat protein [1]; ligand present: theophylline, designed as: ON switch for theophylline",31 nM
AAUGACAUGAGGAUCACCCAUGUCCAUCUAAGCUCGGGUCUGCAGGAUAUUCCCGUGGGAUUAGGGAAGAAGGGCAGUGAUUGU,apparent Kd,MS2 coat protein [1]; [3],14 nM
same,apparent Kd,MS2 coat protein [1]; [4],7.02 nM
GCACCUAGGUCAGGAUAUCAAAAUGUCAUACAUGAGGAUCACCCAUGUGUCGUUAAGUAACACUGUGAGAAGGGACAACUUGAA,apparent Kd,MS2 coat protein [1]; [5],10.3 nM
same,apparent Kd,MS2 coat protein [1]; [6],8.82 nM
GUACCACUCAAGAAGGACCUAGUUCACUAACCUGUGACAUGAGGAUCACCCAUGUGGCUAUUGCGGUAGGAUAUUGAAGACCGG,apparent Kd,MS2 coat protein [1]; [3],157 nM
same,apparent Kd,MS2 coat protein [1]; [4],69.1 nM
GUACUGUAGUGAGGAUAUACGAGUUCGAUAGAACGGCGAUCCAUUUAUACAUGAGGAUCACCCAUGUAGAAGGCACUUCAGUAC,apparent Kd,MS2 coat protein [2]; [5],6.32 nM
same,apparent Kd,MS2 coat protein [2]; [6],53.9 nM
CCUAGUUGGUAAGGAUAUCCUACACUGUUCUGACCCGUGCAAGCUACAUGAGGAUCACCCAUGUGGGAGAAGGUGCGUCAACGU,apparent Kd,MS2 coat protein [2]; [5],12.7 nM
same,apparent Kd,MS2 coat protein [2]; [6],11.9 nM
AAUUAACUCACAGGAUAUAGCAGAGGUCGAGUGAACUUACACGCGACGAGGCUAGAAGGGUGACCACAUGAGGAUCACCCAUGU,apparent Kd,MS2 coat protein [2]; [3],872 nM
same,apparent Kd,MS2 coat protein [2]; [4],103 nM
AGGUACAACGGAGGAUAUAAUAGUCUAUAGACGUUAGAAGGCCGGGCCUUCACAUGAGGAUCACCCAUGUCUCUGGAGGCGCCU,apparent Kd,MS2 coat protein [2]; [3],20.8 nM
same,apparent Kd,MS2 coat protein [2]; [4],16.9 nM
AGAAAACAUGAGGAUCACCCAUGUGAGGAUAUCGAUGUCCAAAAAAAAGUGCGGGACUCGAGAAGGCACUUGGA,apparent Kd,MS2 coat protein [2]; [5],28.6 nM
same,apparent Kd,MS2 coat protein [2]; [6],37.6 nM
UCAUGGAAGUAGAAGGGUAAUAUAUUAGAUUUUACUAUUAGAUGUAGAUAUACAGGAUAUGCGAACAUGAGGAUCACCCAUGUG,apparent Kd,MS2 coat protein [2]; [5],62.7 nM
same,apparent Kd,MS2 coat protein [2]; [6],35.6 nM
CGAUAACAUAGUUAUCCGUAGCGGACAUGAGGAUCACCCAUGUAGGAUAUGUUACUCAACGAGUAACAGAAGGACAUGAGUCUU,apparent Kd,MS2 coat protein [2]; [5],18.1 nM
same,apparent Kd,MS2 coat protein [2]; [6],114 nM
CUAUCGUUGCAGAAGGUUAAAUAAUUUCUCAUCAUGUUUACAUGAGGAUCACCCAUGUAUUUGUUGAAGGAUAUGCAAGUGUUG,apparent Kd,MS2 coat protein [2]; [5],8.67 nM
same,apparent Kd,MS2 coat protein [2]; [6],7.92 nM
ACGCCAAUCGAGAAGGGCCCAUGUGCUACGUCGGCAGGAUAUCGACAUGAGGAUCACCCAUGUUGGCGAUCCUUUUUGGCUAAC,apparent Kd,MS2 coat protein [2]; [5],147 nM
same,apparent Kd,MS2 coat protein [2]; [6],212 nM
AAAAAGUGAUGGUAGGAUAUUGGAAAAGCCACAUGAGGAUCACCCAUGUCAAAAAACCUAAAAAACAAGAAGGGCUGUUAUAAAAA,apparent Kd,MS2 coat protein [2]; [3],18.5 nM
same,apparent Kd,MS2 coat protein [2]; [4],14.8 nM
AGCCAAGCAGGAUAUGCACGUAAUAACAUGAGGAUCACCCAUGUGACCGAUUUAUAUUCUGCAGAAGGGCUUGGAU,apparent Kd,MS2 coat protein [2]; [5],29 nM
same,apparent Kd,MS2 coat protein [2]; [6],118 nM
CCUGUGUGAGGAUAUGGUGUUGGCCAAAAGGAAUAGCUCCUCCAGAAGGCACAUGAGGAUCACCCAUGUCGUGG,apparent Kd,MS2 coat protein [2]; [5],18 nM
same,apparent Kd,MS2 coat protein [2]; [6],81.9 nM
GUAGAGUAGUGAGGAUAUACGAGAUCGAUAGAUCGGCGAUCCAUAUAUACAUGAGGAUCACCCAUGUAGAAGGCACUUCUCUAC,apparent Kd,MS2 coat protein [2]; [5],6.99 nM
same,apparent Kd,MS2 coat protein [2]; [6],103 nM
GGUUGGCGAGGAUAUACAUGAGGAUCACCCAUGUGGUCCUGCGGUGGAAUCGCCCUUUGUAGAAGGCGCGGGUC,apparent Kd,MS2 coat protein [2]; [5],49.5 nM
same,apparent Kd,MS2 coat protein [2]; [6],44.7 nM
UUCUCGAUGUAGAAGGCCGCGUCCGGCUCACGCGGAGGAUAUACAUGAGGAUCACCCAUGUGUUUGUGGCUUAUAUGGUACGAA,apparent Kd,MS2 coat protein [2]; [5],43 nM
same,apparent Kd,MS2 coat protein [2]; [6],212 nM
UAUGAACAUGAGGAUCACCCAUGUGGUAAGAUCACAGGAUAUCACCUCGGACGUGCGAUGUGAGAAGGGUGAUGGU,apparent Kd,MS2 coat protein [2]; [3],585 nM
same,apparent Kd,MS2 coat protein [2]; [4],113 nM
AGCUGUGGCAGAGGAUAUACUACCAUAAUCCAUUGCAAAUAGCGAUGGACAUGAGGAUCACCCAUGUAGAAGGCUGUCUCAGCA,apparent Kd,MS2 coat protein [2]; [5],68.2 nM
same,apparent Kd,MS2 coat protein [2]; [6],275 nM
GUUGCACAAGUUAACAUGAGGAUCACCCAUGUCAAAAGACAUGAGGAUAUGGAGCUGAAGAUUAUCCAGAAGGCAUAAUGCUAA,apparent Kd,MS2 coat protein [2]; [3],460 nM
same,apparent Kd,MS2 coat protein [2]; [4],158 nM
GUACCUUAUGAGAAGGCGGUCAUGAAACAUGAUCGAGGAUAUCAUGUAAACAUGAGGAUCACCCAUGUAUGGGUAUUAUGGUAA,apparent Kd,MS2 coat protein [2]; [3],61.1 nM
same,apparent Kd,MS2 coat protein [2]; [4],11.2 nM
